CaV13 ICDI inh: Primary screen for inhibitors of IQ motif and Ca2+-dependent inactivation inhibitor domain binding in CACNA1D, Förster resonance energy transfer in living cells, …; HEK cells, CFP/YFP FRET ICDI-IQ, plate reader, 10 min; percent FRET-ratio fall versus neutral wells; inhibition, % at 12.3 µM; 340,000 compounds, 0.098% hits;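 active means mean replicate inhibition of at least 30% and at least 1% of replicates passing that level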
ADAM17 inh: ADAM17 inhibitors, primary screen, biochemical, QFRET. AID 720648, 2013. Disintegrin and metalloproteinase domain-containing protein 17 (Homo sapiens), P78536. recombinant ADAM17, EDANS/DABCYL FRET peptide cleavage. 370,000 compounds, 0.83% hits. inhibition, % at 6.95 µM;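 active means inhibition above the mean of compounds lying between control limits plus 3 SD, set per campaign, cut at about 8.5% in these data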
ADAM10 inh: human ADAM10 inhibitors, primary screen, biochemical, QFRET, HTS; Disintegrin and metalloproteinase domain-containing protein 10 (Homo sapiens), O14672; recombinant ADAM10, EDANS/DABCYL FRET peptide cleavage, 3 h; inhibition, % at 7 µM; 370,000 compounds, 0.62% hits; AID 720582, 2013;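 active means inhibition above a per-campaign cutoff equal to the mean of compounds falling between control-based bounds plus 3 SD, cut at about 20% in these data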
Arrestin-AP2 inh: inhibitors of beta-arrestin/AP2 binding, primary screen, biochemical, GPCR trafficking, flow cytometry; beta-arrestin 1 C-terminal peptide binding to AP2 beta2-adaptin appendage (human); FITC-arrestin peptide / GST-AP2 beads; AP2 beta2 appendage carries R879A mutation; inhibition, % at 10 µM; 340,000 compounds, 0.31% hits;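 active means inhibition above a set limit, near 3 SD of compounds lacking own fluorescence, cut at about 54% in these data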
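System: GST-tagged AP2 beta2-adaptin appendage (R879A) on 4 µm glutathione beads / Reagent: FITC-arrestin peptide, 50 nM / Detection: HyperCyt-sampled flow cytometry, FL1 channel, ex 488/em 535 nm / Timing: 12 min plus 1 h, RT / Buffer or medium: PBS plus Tween 20 (0.05%) and BSA (0.1%)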
FAS-TE inh: FAS thioesterase domain inhibitors, primary screen, biochemical, fluorescence intensity, uHTS; Fatty acid synthase (Homo sapiens), P49327; recombinant FAS-TE, OMFH fluorogenic substrate, fluorescence endpoint; inhibition, % at 15 µM; 360,000 compounds, 0.67% hits; AID 602261, 2012;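 active means compounds whose normalised, plate-corrected inhibition of enzyme fluorescence in the single-dose primary screen is 50% or more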
CendR NRP1 mod: modulators of CendR peptide binding to NRP-1, primary screen, biochemical, fluorescence polarization, uHTS | Neuropilin-1 (Homo sapiens), O14786 | FAM-RPARPAR peptide binding to NRP-1 | inhibition, % at 25 µM | 360,000 compounds, 0.85% hits | AID 602438, 2012;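 active means inhibition or corrected inhibition above about 18%, plus a signal ratio from 0.5 to 1.5, limit read from the data, passing the limit was not always enough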
ADAM10 confirm: human ADAM10 inhibitors, confirmation, biochemical, QFRET, triplicate; shares compounds with ADAM10 inh; ADAM10 QFRET peptide cleavage, EDANS fluorescence; inhibition, % at 6.95 µM; 2,100 compounds, 1% hits;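 active means inhibition above about 20% chosen separately for each screening run, limit read from the data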
ADAM17 ctr: ADAM17 inhibitors, counter-screen for ADAM10 exosite inhibitor project, biochemical, QFRET, high throughput | shares compounds with ADAM10 inh | ADAM17 QFRET peptide cleavage, EDANS fluorescence | inhibition, % at 6.95 µM | 2,100 compounds, 0.5% hits;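 active means mean triplicate inhibition above the solvent-only control wells' mean plus 3 SD, cut at about 12% in these data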
A number is an active result. Only some compounds are listed: those with a hit (about 2.9% of all), similar ones and a draw of the others.

Cc1ccc(NS(=O)(=O)c2cc(C(=O)NCCSC3CCCCC3)ccc2C)cc1 was read as CaV13 ICDI inh inactive, ADAM17 inh inactive, ADAM10 inh 21.1, Arrestin-AP2 inh inactive, FAS-TE inh inactive, CendR NRP1 mod inactive, ADAM10 confirm inactive and ADAM17 ctr inactive.
COc1ccc(C(=O)Nc2ccccc2C(=O)N2CCOCC2)cc1OC was read as CaV13 ICDI inh inactive, ADAM17 inh inactive, ADAM10 inh 20.6, Arrestin-AP2 inh inactive, FAS-TE inh inactive, CendR NRP1 mod inactive, ADAM10 confirm inactive and ADAM17 ctr inactive.
For O=C(Nc1ccccc1Cl)c1cc(C2CCCN(C(=O)c3ccccc3)C2)on1 (centres undefined) the results were CaV13 ICDI inh inactive, ADAM17 inh inactive, ADAM10 inh inactive, FAS-TE inh inactive and CendR NRP1 mod inactive.
`COc1ccc(S(=O)(=O)N2CCCCC2)cc1NC(=O)c1ccc(CS(C)(=O)=O)cc1` gave CaV13 ICDI inh inactive, ADAM17 inh inactive, ADAM10 inh inactive, Arrestin-AP2 inh inactive, FAS-TE inh inactive and CendR NRP1 mod inactive.
`Cc1[nH]c(N=Nc2ccccc2)nc1N=Nc1ccccc1` gave CaV13 ICDI inh inactive, ADAM17 inh inactive, ADAM10 inh 20.7, Arrestin-AP2 inh inactive, FAS-TE inh inactive, CendR NRP1 mod inactive, ADAM10 confirm inactive and ADAM17 ctr inactive.
Cc1ccc(S(=O)(=O)Nc2cccc(C(=O)N3CCN(c4ccccc4O)CC3)c2)cc1F was read as CaV13 ICDI inh inactive, ADAM17 inh inactive, ADAM10 inh 20.0, Arrestin-AP2 inh inactive, FAS-TE inh inactive, CendR NRP1 mod inactive, ADAM10 confirm inactive and ADAM17 ctr inactive.
For CCCCC(=O)Nc1ccc(C)c(S(=O)(=O)N2CCCCCC2)c1 the results were CaV13 ICDI inh inactive, ADAM17 inh inactive, ADAM10 inh inactive, Arrestin-AP2 inh inactive, FAS-TE inh inactive and CendR NRP1 mod inactive.
O=C(NC(=S)NCc1ccccc1)c1cccc(Cl)c1 was read as CaV13 ICDI inh inactive, ADAM17 inh inactive, ADAM10 inh 20.5, Arrestin-AP2 inh inactive, FAS-TE inh inactive, CendR NRP1 mod inactive, ADAM10 confirm inactive and ADAM17 ctr inactive.
For FC(F)(F)c1cc(CCN2C(=S)NC[C@@H]2Cc2ccccc2)cc(C(F)(F)F)c1 the results were CaV13 ICDI inh inactive, ADAM17 inh inactive, ADAM10 inh 26.5, Arrestin-AP2 inh inactive, FAS-TE inh inactive, CendR NRP1 mod inactive, ADAM10 confirm inactive and ADAM17 ctr inactive.
CCOc1cc(/C=N/NC(=O)c2cccc([N+](=O)[O-])c2)ccc1OS(=O)(=O)c1ccccc1 was read as CaV13 ICDI inh inactive, ADAM17 inh inactive, ADAM10 inh 27.9, Arrestin-AP2 inh inactive, FAS-TE inh inactive, CendR NRP1 mod inactive, ADAM10 confirm inactive and ADAM17 ctr inactive.
Screening COc1ccc(CNC(=O)c2ccc(-c3ccc(F)c(F)c3)c3ccoc23)cc1OC returned CaV13 ICDI inh inactive, ADAM17 inh inactive, ADAM10 inh 20.5, FAS-TE inh inactive, CendR NRP1 mod inactive, ADAM10 confirm inactive and ADAM17 ctr inactive.
`COC(=O)c1ccc2nc(-c3ccccc3)c(Cc3ccccc3OC)n2c1` gave CaV13 ICDI inh inactive, ADAM17 inh inactive, ADAM10 inh inactive, FAS-TE inh inactive and CendR NRP1 mod inactive.

Source: PubChem BioAssay
